One series deals with T1, CD1d (Mus musculus, UniProt P11609).
T1 sequence (P11609 22-305 limits assumed): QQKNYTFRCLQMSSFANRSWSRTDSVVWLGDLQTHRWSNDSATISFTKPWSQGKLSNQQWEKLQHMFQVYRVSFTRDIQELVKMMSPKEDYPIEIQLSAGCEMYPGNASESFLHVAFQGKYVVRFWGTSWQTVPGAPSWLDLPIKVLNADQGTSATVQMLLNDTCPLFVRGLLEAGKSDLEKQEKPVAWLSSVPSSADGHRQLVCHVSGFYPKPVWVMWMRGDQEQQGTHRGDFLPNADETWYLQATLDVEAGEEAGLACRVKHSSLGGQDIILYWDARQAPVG
T1 sequence (P01887 21-119 partner): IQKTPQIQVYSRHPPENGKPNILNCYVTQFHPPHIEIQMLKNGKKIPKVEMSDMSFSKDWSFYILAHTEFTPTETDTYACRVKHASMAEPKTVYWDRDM
The experiment in a line: Decay of glycolipids from CD1d measured by L317 binding. The following applies: surface plasmon resonance, 25°C. The method, boiled down: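 His-tagged mouse CD1d pulsed overnight with each glycolipid, then captured on Ni-charged NTA sensor chip channels; complexes allowed to decay for varied times before a saturating dose of αGalCer/CD1d-specific mAb L317 was flowed over. Binding was measured by surface plasmon resonance at 25°C and normalized to maximum binding for each antigen.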
(In SPR one partner is held on a chip, and binding of the other changes the refractive index at the surface.)

The target of series [1] is T2, glycolipid/CD1d complexes on splenic APC (Mus musculus, UniProt P11609).
T2 sequence (P11609 22-336): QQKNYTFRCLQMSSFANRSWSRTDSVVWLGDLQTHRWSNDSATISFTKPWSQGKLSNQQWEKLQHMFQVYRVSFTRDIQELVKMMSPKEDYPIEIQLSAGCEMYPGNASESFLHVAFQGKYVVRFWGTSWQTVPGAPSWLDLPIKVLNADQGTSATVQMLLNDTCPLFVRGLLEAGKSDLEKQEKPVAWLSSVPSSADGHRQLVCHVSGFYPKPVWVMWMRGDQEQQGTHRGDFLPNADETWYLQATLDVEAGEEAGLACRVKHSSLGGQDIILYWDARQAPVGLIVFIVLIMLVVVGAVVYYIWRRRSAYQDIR
T2 sequence (P01887 21-119 partner): T1 sequence (P01887 21-119 partner)
It counts as in vivo. The following applies: 1 μg i.v. In outline:
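At set times after i.v. immunization, spleens were collagenase D-digested at 37°C, treated with 5 mM EDTA for 5 min and strained. Cells were split into CD11c-enriched and depleted fractions with anti-CD11c magnetic beads. A dose range of each fraction was cultured with 1.2 hybridoma cells (2 × 10^5/well) without added antigen. Supernatant IL-2 was measured by sandwich ELISA.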

A further series deals with splenic DC. The series can be described thus: Phenotype of splenic DC from glycolipid immunized mice. The series is classed as in vivo, mouse. The following applies: 17.5 h and 44 h after immunization.
For the next series, the system named is 1.2 Vα14i NKT hybridoma. The series can be described thus: ERK1/2 phosphorylation in Vα14i NKT hybridoma after glycolipid-pulsed APCs. It counts as cell-based, mouse. The following applies: 1.2 hybridoma; for extent of ERK1/2 phosphorylation: A20-CD1d cells as APCs. In outline:
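A20-CD1d cells (10^6/ml) were pulsed 2 h with glycolipid (DMSO stock diluted in PBS), washed cold, and mixed with hybridoma cells at 4:1 on ice, then pelleted and warmed to 37°C for timed intervals. Cells were fixed in 4% PFA, stained for Thy1.2, permeabilized in 90% methanol and stained for ppERK1/2. Flow cytometry was gated on Thy1.2+ cells with t = 0 as negative control. Values are % ppERK+ (glycolipid) minus % ppERK+ (vehicle).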

A further series relates to C57BL/6J mice. The series can be described thus: Serum cytokine ELISA after i.v. injection of glycolipid. The following applies: 1 μg i.v. It counts as in vivo, mouse. In outline: (§1)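 Glycolipid was dissolved at 100 μg/mL in DMSO, diluted in PBS, heated 56°C 10 min and vortexed. Glycolipid or vehicle was injected i.v. and mice bled at set times. Serum cytokines were quantified by sandwich ELISA with paired capture/detection mAbs.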
Background: ELISA stands for enzyme-linked immunosorbent assay.

The subject of the next series is NK cells. The experiment in a line: NK cell trans-activation. The series is classed as in vivo, mouse. The following applies: 1 μg i.v., 18 h after injection, liver and spleen. The method, boiled down:
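Glycolipid (DMSO stock diluted in PBS) was given i.v. Liver was perfused via portal vein and mononuclear cells isolated at the 40/60% Percoll interface (900 g, 20 min); splenocytes were dissociated and red cells lysed. Cells were surface-stained at 4°C for 45 min, then permeabilized with Cytofix/Cytoperm for intracellular IFNγ staining and flow cytometry.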

The next series deals with Vα14i NKT cells. The experiment in a line: Ex vivo activation of Vα14i NKT cells after i.v. glycolipid. It counts as in vivo, mouse. The following applies: 1 μg i.v.; for Vα14i NKT cell activation (percentage producing IFNγ, IL-4 and TNF; CD69 and CD40L expression): two hours after injection. The method, boiled down: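 Mice received glycolipid i.v. (DMSO stock diluted in PBS, heated 56°C 10 min). Spleens were taken at 2 h, mechanically dissociated, filtered and red cells lysed. Cells were stained with mAbs together with CD1d tetramer in PBS/10% FCS at 4°C for 45 min and analysed by flow cytometry.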

Series [2] addresses Vα14i/Vβ8.2 TCR of 1.2 Vα14i NKT cell hybridoma (Mus musculus, UniProt A0A0B4J1J9+A0A0G2JG46+A0A140T8N6+P11609). The experiment in a line: Equilibrium glycolipid/CD1d tetramer staining of 1.2 hybridoma. It counts as binding. The following applies: glycolipid/CD1d tetramers.
The test system of another series is monoclonal antibody L317. The series can be described thus: L317 antibody binding to glycolipid/CD1d complexes. The following applies: surface plasmon resonance. In outline: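 Real-time binding of L317 to glycolipid-loaded CD1d was measured by surface plasmon resonance at 25°C. Kinetic parameters came from fitting specific sensorgrams.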
For the next series, the system named is CD40−/− mice. The experiment in a line: Serum IFNγ in CD40-deficient mice. The series is classed as in vivo, mouse. The following applies: 1 μg i.v., serum at 6 h and 24 h, versus C57BL/6. In outline: as §1
[3] abbreviates: APC harvested 1.5 h after immunization.

Like-named read-outs stand apart in the source and are kept apart here.

As for `CCCCCCCCCCCCCCCCCCCCCCCC(=O)N[C@@H](COC1OC(CO)C(O)C(O)C1O)[C@H](O)[C@H](O)CCCCC` (some centres unmarked) [OCH], the “t1/2 (dissociation of glycolipid from CD1d)” value worked out at 65.5 min at CD1d and 65.5 ± 37.8 min on CD1d (listed as CD1d/OCH). The “IL-2 release by 1.2 hybridoma with APC from immunized mice” value is “higher production of IL-2 than C-glycoside” in series [1] (setting [3]); “considerably reduced compared to αGalCer and C-glycoside” in series [1] (APC harvested 17.5 h and 44 h after immunization). Besides, in the series on splenic DC, the “increased expression of CD80, CD86 and CD1d in splenic DC” value is listed as “to the same extent as αGalCer”. Moreover, in the series on 1.2 Vα14i NKT hybridoma, the “extent of ERK1/2 phosphorylation” value is on record as “indistinguishable”. In addition, the ERK1/2 phosphorylation entry with 1.2 Vα14i NKT hybridoma (BMDCs or splenic B cells as APCs) is “induced fewer 1.2 cells to phosphorylate ERK1/2 than αGalCer”. Moreover, the “serum IFNγ level” value with C57BL/6J mice is recorded as “relatively low levels of IFNγ”. In the series with C57BL/6J mice, the “serum IL-4 level” value is listed as “high levels of IL-4, equivalent to αGalCer”. The “IFNγ production by NK cells (trans-activation)” value in the series on NK cells is “Impaired NK cell trans-activation”. Moreover, the “CD40L expression on Vα14i NKT cells” value in the series with Vα14i NKT cells (2 h after injection, spleen) is listed as “induced more CD40L than C-glycoside”. For the same compound, the “Vα14i NKT cell activation (percentage producing IFNγ, IL-4 and TNF; CD69 and CD40L expression)” value in the series on Vα14i NKT cells was “less potent than αGalCer”. In [2], the “tetramer binding to 1.2 hybridoma cells” value is recorded as “barely able to bind”. In addition, in the series on monoclonal antibody L317, the “affinity of L317 for glycolipid bound to CD1d” value was “weaker”.
As for `CCCCCCCCCCCCCCCCCCCCCCCCCC(=O)N[C@@H](CO[C@H]1O[C@H](CO)[C@H](O)[C@H](O)[C@H]1O)[C@H](O)[C@H](O)CCCCCCCCCCCCCC` [αGalCer, α-galactosyl ceramide], the “t1/2 (dissociation of glycolipid from CD1d)” value on CD1d is 302.6 min; at CD1d (listed as CD1d/αGalCer) it was 302.6 ± 132.4 min. Moreover, the “IL-2 release by 1.2 hybridoma with APC from immunized mice” value in series [1] (setting [3]) was “best response”. The “stability of complexes with CD1d in vivo” value in series [1] (functional bioassay) is reported as “much more stable in vivo than OCH”. Also, the “extent of ERK1/2 phosphorylation” value in the series on 1.2 Vα14i NKT hybridoma is listed as “dose-dependent increase in ppERK”. Further, the “IFNγ levels in CD40-deficient mice” value in the series with CD40−/− mice was “strongly reduced”. Also, the “IFNγ production by NK cells (trans-activation)” value in the series on NK cells is “highest percentage of IFNγ-expressing NK cells”. Further, the “Vα14i NKT cell activation (percentage producing IFNγ, IL-4 and TNF; CD69 and CD40L expression)” value with Vα14i NKT cells is “highest percentage”. Besides, in the series with monoclonal antibody L317, the “affinity of L317 for glycolipid bound to CD1d” value is “highest”.
